Measurements published in ChEMBL document CHEMBL4052629, “Scutellarin derivatives as apoptosis inducers: Design, synthesis and biological evaluation” (Eur J Med Chem, 2017).
The source made the active and inactive calls. The calls are words filed in the database; no cut-off is given here.

Key:
PC-3 [1] = assay: Cell cycle arrest in human PC3 cells assessed as accumulation at G2/M phase at 0.31 uM after 72 hrs by propidium iodide staining-based flow cytometric analysis (reference value: 10.19%); format: functional
Summary of the method: (§1)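 Concentrations used were 0, 0.3, 0.6 and 1.2 μM in HepG2 and 0, 0.16, 0.31 and 1.25 μM in PC-3, with untreated cells as control, for 72 h. Cells were trypsinized, washed in PBS, fixed in cold ethanol at 4 °C overnight, then incubated 30 min in PBS containing RNase A and propidium iodide. DNA content was read by flow cytometry to give phase distribution.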

PC-3 [2] = assay: Induction of apoptosis in human PC3 cells assessed as nuclear fragmentation at 0.16 to 1.25 uM after 48 hrs by Hoechst 33258 staining-based fluorescent microscopic analysis; format: functional, cell-based
Summary of the method: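 PC-3 cells grown on sterile cover slips were exposed to 0, 0.16, 0.31 or 1.25 μM, or vehicle, for 48 h. Then fixed with 4% paraformaldehyde for 10 min, washed twice in PBS, stained with Hoechst 33258 for 5 min and washed again. Nuclei imaged at 350 nm excitation and 460 nm emission.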

PC-3 [3] = assay: Induction of apoptosis in human PC3 cells assessed as viable cells at 0.16 uM after 72 hrs by Annexin V-APC/7-AAD or propidium iodide staining-based flow cytometric analysis (reference value: 88.74%); format: functional; conditions: PC-3, 72 h, read-out: Activity
PC-3 [4] = assay: Induction of apoptosis in human PC3 cells assessed as necrotic cells at 0.16 uM after 72 hrs by Annexin V-APC/7-AAD or propidium iodide staining-based flow cytometric analysis (reference value: 2.43%); format: functional
PC-3 [5] = assay: Induction of apoptosis in human PC3 cells assessed as late apoptotic cells at 0.31 uM after 72 hrs by Annexin V-APC/7-AAD or propidium iodide staining-based flow cytometric analysis (reference value: 4.74%); format: functional
L02 [6] = assay: Induction of apoptosis in human LO2 cells assessed as late apoptotic cells at 1.25 uM after 72 hrs by Annexin V-FITC/7-AAD or propidium iodide staining-based flow cytometric analysis (reference value: 0.11%); format: cell-based; conditions: l02, 72 h
PC-3 [7] = assay: Induction of apoptosis in human PC3 cells assessed as reduction in mitochondrial membrane potential at 0.16 uM after 48 hrs by JC-1 staining-based flow cytometric analysis (reference value: 1.86%); format: functional; parameters: scale not given: the % may be the effect or the level left
Summary of the method: (§2)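 After overnight culture, PC-3 cells were treated in triplicate with 0, 0.16, 0.31 or 1.25 μM, or vehicle, for 48 h. They were then loaded with JC-1, and the proportion with depolarized mitochondrial membrane potential was counted by flow cytometry.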

PC-3 [8] = assay: Induction of apoptosis in human PC3 cells assessed as reduction in mitochondrial membrane potential after 48 hrs by JC-1 staining-based flow cytometric analysis; format: functional, cell-based; summary of the method: as §2
HepG2 [9] = assay: Cell cycle arrest in human HepG2 cells assessed as accumulation at G2/M phase at 0.3 uM after 72 hrs by propidium iodide staining-based flow cytometric analysis (reference value: 21.4%); format: functional; summary of the method: as §1
HepG2 [10] = assay: Cell cycle arrest in human HepG2 cells assessed as accumulation at G2/M phase at 0.6 uM after 72 hrs by propidium iodide staining-based flow cytometric analysis (reference value: 21.4%); format: functional; summary of the method: as §1
HepG2 [11] = assay: Induction of apoptosis in human HepG2 cells assessed as reduction in adherent cells at 0.3 to 0.6 uM after 48 hrs by Hoechst 33258 staining-based fluorescent microscopic analysis; format: functional, cell-based
Summary of the method: (§3)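 HepG2 cells on sterile cover slips in 6-well plates exposed to 0, 0.3, 0.6 or 1.2 μM, or vehicle, for 48 h. Fixed in 4% paraformaldehyde for 10 min, PBS-washed, stained with Hoechst 33258 for 5 min. Nuclear morphology and adherent cell number viewed at 350 nm excitation / 460 nm emission. Non-treated cells served as control.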

HepG2 [12] = assay: Induction of apoptosis in human HepG2 cells assessed as rupture of cell membrane at 1.2 uM after 48 hrs by Hoechst 33258 staining-based fluorescent microscopic analysis; format: functional; summary of the method: as §3
HepG2 [13] = assay: Cell cycle arrest in human HepG2 cells assessed as accumulation at S phase after 72 hrs by propidium iodide staining-based flow cytometric analysis; format: functional; summary of the method: as §1
HepG2 [14] = assay: Induction of apoptosis in human HepG2 cells assessed as early apoptotic cells at 0.3 uM after 72 hrs by Annexin V-APC/7-AAD or propidium iodide staining-based flow cytometric analysis (reference value: 1.87%); format: functional
HepG2 [15] = assay: Induction of apoptosis in human HepG2 cells assessed as necrotic cells at 0.3 uM after 72 hrs by Annexin V-APC/7-AAD or propidium iodide staining-based flow cytometric analysis (reference value: 1.87%); format: functional
HepG2 [16] = assay: Induction of apoptosis in human HepG2 cells assessed as early apoptotic cells at 0.6 uM after 72 hrs by Annexin V-APC/7-AAD or propidium iodide staining-based flow cytometric analysis (reference value: 1.87%); format: functional
HepG2 [17] = assay: Induction of apoptosis in human HepG2 cells assessed as viable cells at 1.2 uM after 72 hrs by Annexin V-APC/7-AAD or propidium iodide staining-based flow cytometric analysis (reference value: 90.08%); format: functional; conditions: HepG2, 72 h, read-out: Activity
HepG2 [18] = assay: Induction of apoptosis in human HepG2 cells assessed as early apoptotic cells at 1.2 uM after 72 hrs by Annexin V-APC/7-AAD or propidium iodide staining-based flow cytometric analysis (reference value: 1.87%); format: functional
L02 [19] = assay: Induction of apoptosis in human LO2 cells assessed as necrotic cells at 50 uM after 72 hrs by Annexin V-FITC/7-AAD or propidium iodide staining-based flow cytometric analysis (reference value: 1.99%); format: cell-based; conditions: l02, 72 h
L02 [20] = assay: Induction of apoptosis in human LO2 cells assessed as early apoptotic cells at 1.2 uM after 72 hrs by Annexin V-FITC/7-AAD or propidium iodide staining-based flow cytometric analysis (reference value: 3.65%); format: cell-based; conditions: l02, 72 h
HepG2 [21] = assay: Induction of apoptosis in human HepG2 cells assessed as reduction in mitochondrial membrane potential at 0.3 uM after 48 hrs by JC-1 staining-based flow cytometric analysis (reference value: 1.6%); format: functional; parameters: scale not given: the % may be the effect or the level left
Summary of the method: (§4)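 HepG2 cells cultured overnight, then incubated in triplicate with 0, 0.3, 0.6 or 1.2 μM, or vehicle, for 48 h. Stained with the cationic dye JC-1. Flow cytometry gave the percentage of cells with healthy versus collapsed mitochondrial membrane potential.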

HepG2 [22] = assay: Induction of apoptosis in human HepG2 cells assessed as reduction in mitochondrial membrane potential at 1.2 uM after 48 hrs by JC-1 staining-based flow cytometric analysis (reference value: 1.6%); format: functional; parameters: scale not given: the % may be the effect or the level left; summary of the method: as §4
HepG2 [23] = assay: Induction of apoptosis in human HepG2 cells assessed as reduction in mitochondrial membrane potential after 48 hrs by JC-1 staining-based flow cytometric analysis; format: functional, cell-based; summary of the method: as §4
HepG2 [24] = assay: Induction of apoptosis in human HepG2 cells assessed as reduction in HO-2 expression levels at 2 uM after 24 hrs by membrane-based sandwich immunoassay; format: functional, cell-based
Summary of the method: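 HepG2 cells treated at 2 μM for 24 h; protein extracts prepared per the kit protocol. Relative levels of 35 apoptosis-related proteins measured with a human apoptosis antibody array.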

HepG2 [25] = assay: Induction of apoptosis in human HepG2 cells after 72 hrs by Annexin V-APC/7-AAD or propidium iodide staining-based flow cytometric analysis; format: functional, cell-based

For COc1ccc(-c2cc(=O)c3c(O)c(OC)c(O[C@@H]4O[C@H](C(=O)NCCOc5no[n+]([O-])c5S(=O)(=O)c5ccccc5)[C@@H](O)[C@H](O)[C@H]4O)cc3o2)cc1, the Activity (PC-3 [1]) was 13.48%, the Activity (PC-3 [2]) was “Active” and the viability at 0.16 µM (PC-3 [3]) was 79.1%. For the same molecule, the Activity (PC-3 [4]) was 4.42%, the Activity (PC-3 [5]) was 22.46% and the Activity (L02 [6]) was 2.95%. For the same molecule, the Activity (PC-3 [7]) was 17.9% and the Activity (PC-3 [8]) was “Dose-dependent effect”.

O=C(NCCCOc1no[n+]([O-])c1S(=O)(=O)c1ccccc1)[C@H]1O[C@@H](Oc2cc3oc(-c4ccc(OCc5ccccc5)cc4)cc(=O)c3c(O)c2OCc2ccccc2)[C@H](O)[C@@H](O)[C@@H]1O was tested, and the Activity (HepG2 [9]) was 20.73%, the Activity (HepG2 [10]) was 17.54% and the Activity (HepG2 [11]) was “Active”. The Activity (HepG2 [12]) was “Active”, the Activity (HepG2 [13]) was “Dose-dependent effect” and the Activity (HepG2 [14]) was 3.04%. The Activity (HepG2 [15]) was 3.85%, the Activity (HepG2 [16]) was 13.13% and the viability at 1.2 µM (HepG2 [17]) was 41.8%. The Activity (HepG2 [18]) was 13.46%, the Activity (L02 [19]) was 2.27% and the Activity (L02 [20]) was 14.2%. For the same molecule, the Activity (HepG2 [21]) was 15.14%, the Activity (HepG2 [22]) was 58.47% and the Activity (HepG2 [23]) was “Dose-dependent effect”. For the same molecule, the Activity (HepG2 [24]) was “Active” and the Activity (HepG2 [25]) was “Dose-dependent effect”.
